Here are results for four substances from article PMC2865185 (The FEBS journal, 2009).

Series [1] concerns the target T1, EphA3 kinase domain (wild-type) (Homo sapiens, UniProt P29320).
T1 sequence (P29320 621-882 limits assumed): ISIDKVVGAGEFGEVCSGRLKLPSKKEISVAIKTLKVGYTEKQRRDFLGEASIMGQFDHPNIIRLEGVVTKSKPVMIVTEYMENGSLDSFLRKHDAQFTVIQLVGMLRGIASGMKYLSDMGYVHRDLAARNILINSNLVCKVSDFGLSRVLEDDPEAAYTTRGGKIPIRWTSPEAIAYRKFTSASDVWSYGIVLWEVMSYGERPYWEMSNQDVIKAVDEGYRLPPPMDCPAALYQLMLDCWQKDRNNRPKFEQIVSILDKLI
In words: ADP-Quest kinase assay, wild-type EphA3 kinase domain. The format is biochemical. The note with it: for kcat/Km / kcat: 200 µM ATP, room temperature, ADP-Quest; for kcat: ± SD from two independent experiments, in duplicate. The procedure, abridged:
(§1)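 EphA3 kinase domain, wild-type or point mutant made by site-directed mutagenesis, expressed in E. coli BL21 Gold (DE3). His-tag purified, thrombin-cleaved, gel-filtered, then autophosphorylated with 10 mM each ATP and MgCl2; free nucleotide removed by anion exchange. ADP-Quest fluorescence (ex 530/em 590 nm) at room temperature. Peptide 1–4000 µM, ATP 200 µM, enzyme 10 nM–5 µM. Duplicates, background-ADP corrected. Km/Vmax from Michaelis–Menten fit; SD from two independent experiments.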

For another series, the system named is EphA3 kinase domain. The note with it: juxtamembrane peptide, ref [20], cited from earlier work.
In a further series the target is T2, EphB4 (Homo sapiens, UniProt P54760).
T2 sequence (P54760 615-899 limits assumed): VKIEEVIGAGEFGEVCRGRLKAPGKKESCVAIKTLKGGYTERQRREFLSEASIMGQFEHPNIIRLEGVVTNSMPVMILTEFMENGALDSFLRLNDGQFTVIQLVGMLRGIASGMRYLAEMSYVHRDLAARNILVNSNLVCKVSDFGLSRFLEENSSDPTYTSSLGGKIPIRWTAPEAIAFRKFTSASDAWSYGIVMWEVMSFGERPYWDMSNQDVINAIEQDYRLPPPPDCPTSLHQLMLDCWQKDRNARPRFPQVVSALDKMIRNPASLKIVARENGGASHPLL
In words: Isoform specificity of EPHOPT, EphB4. The format is biochemical. The settings on record: in words; EphB4, non-arginine at position 782. The procedure, abridged: (§2)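 Each kinase prepared by target. EphA5, EphA7 and EphB3 were autophosphorylated with 10 mM each ATP and MgCl2, then freed of nucleotide by anion exchange. EphB2 and EphB4 were bought in active form and used unmodified. ADP-Quest fluorescence read-out (ex 530/em 590 nm) at room temperature. Peptide substrate 1–4000 µM, ATP 200 µM, enzyme 10 nM–5 µM. Duplicates, background-corrected. Kinetic constants from Michaelis–Menten fit.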

A short description of series [2]: Aqueous solubility of peptide. In kind it is physicochemical. The settings on record: aqueous buffer.
Another series has as its target T3, EphA3(K785E) (Homo sapiens, UniProt P29320, K785E).
T3 sequence (P29320 577-947 K785E limits assumed): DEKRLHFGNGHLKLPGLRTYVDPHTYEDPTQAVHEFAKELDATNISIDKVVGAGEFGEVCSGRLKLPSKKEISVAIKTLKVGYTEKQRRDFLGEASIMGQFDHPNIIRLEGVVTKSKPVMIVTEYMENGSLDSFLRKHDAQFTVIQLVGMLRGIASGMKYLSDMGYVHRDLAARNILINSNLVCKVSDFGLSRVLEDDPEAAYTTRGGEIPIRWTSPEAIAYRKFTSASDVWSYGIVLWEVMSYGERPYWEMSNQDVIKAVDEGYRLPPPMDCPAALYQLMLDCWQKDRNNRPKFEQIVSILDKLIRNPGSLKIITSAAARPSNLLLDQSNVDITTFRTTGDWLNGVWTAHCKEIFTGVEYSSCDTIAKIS
In words: ADP-Quest kinase assay, EphA3 K785E mutant. In kind it is biochemical. In a few lines: as §1

The next series concerns the target T4, EphA7 (Homo sapiens, UniProt Q15375).
T4 sequence (Q15375 633-894 limits assumed): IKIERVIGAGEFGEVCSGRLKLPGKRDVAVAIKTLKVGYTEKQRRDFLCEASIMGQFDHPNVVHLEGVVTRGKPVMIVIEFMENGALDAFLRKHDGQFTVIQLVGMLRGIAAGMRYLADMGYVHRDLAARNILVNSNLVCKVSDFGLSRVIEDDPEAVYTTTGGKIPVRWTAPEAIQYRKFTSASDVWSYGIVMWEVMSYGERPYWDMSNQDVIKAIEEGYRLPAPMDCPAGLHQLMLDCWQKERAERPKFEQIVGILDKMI
In words: Isoform specificity of EPHOPT, EphA7. In kind it is biochemical. The settings on record: in words; EphA7, non-arginine at position 782. The procedure, abridged: as §2

The target in a further series is T5, EphA3(N830A) (Homo sapiens, UniProt P29320, N830A).
T5 sequence (P29320 621-882 N830A limits assumed): T1 sequence (P29320 621-882 limits assumed) with N210A
In words: ADP-Quest kinase assay, EphA3 N830A mutant. The settings on record: for kcat/Km / Km / kcat: 200 µM ATP, room temperature, ADP-Quest; for Km / kcat: peptide 1 to 4000 µM, ± SD from two independent experiments, in duplicate. The format is biochemical. The procedure, abridged:
as §1

In the next series the target is T6, EphB2 (Homo sapiens, UniProt P29323).
T6 sequence (P29323 621-884 limits assumed): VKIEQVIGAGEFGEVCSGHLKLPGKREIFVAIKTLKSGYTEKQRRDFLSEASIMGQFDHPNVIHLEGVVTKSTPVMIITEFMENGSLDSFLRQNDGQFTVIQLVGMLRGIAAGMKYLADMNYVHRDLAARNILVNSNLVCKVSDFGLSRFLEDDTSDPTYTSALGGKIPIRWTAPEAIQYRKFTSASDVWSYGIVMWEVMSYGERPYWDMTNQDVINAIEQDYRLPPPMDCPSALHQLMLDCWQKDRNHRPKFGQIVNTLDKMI
Briefly: Isoform specificity of EPHOPT, EphB2. In kind it is biochemical. The note with it: in words; EphB2, non-arginine at position 782. In a few lines: as §2

Another series addresses T7, EphB3 (Homo sapiens, UniProt P54753).
T7 sequence (P54753 633-896 limits assumed): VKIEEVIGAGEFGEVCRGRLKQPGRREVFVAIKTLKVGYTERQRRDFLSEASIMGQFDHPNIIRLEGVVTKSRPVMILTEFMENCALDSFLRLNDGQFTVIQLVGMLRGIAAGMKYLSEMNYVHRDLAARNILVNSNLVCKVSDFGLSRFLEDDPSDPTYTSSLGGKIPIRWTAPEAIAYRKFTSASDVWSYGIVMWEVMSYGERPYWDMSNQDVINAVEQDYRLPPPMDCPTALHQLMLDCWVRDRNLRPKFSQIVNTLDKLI
In words: Isoform specificity of EPHOPT, EphB3. The settings on record: in words. The format is biochemical. The procedure, abridged: as §2

Series [3] deals with EphA5, EphA7, EphB3, EphB4, EphB2 (relative to EphA3). Briefly: Isoform specificity of EPHOPT, other EPH kinase domains. In kind it is biochemical. The procedure, abridged:
as §2

The mark [4] stands for this setting: EphA3(K785E), 200 µM ATP, room temperature, ADP-Quest, ± SD from two independent experiments, in duplicate.
Setting [5] is: EphA3 K785E mutant, 200 µM ATP, room temperature, ADP-Quest.
Where [6] appears, read: EphA3 K785E mutant, peptide 1 to 4000 µM, 200 µM ATP, room temperature, ADP-Quest, ± SD from two independent experiments, in duplicate.
Setting [7] is: EphA3(N830A) relative to wild-type.
[8] abbreviates: relative to juxtamembrane peptide.

Changes are numbered by the printed parent chain. Read-outs that look alike come from different tables or passages of the source.

A word on the Km: it is the concentration of substrate that gives half-maximal velocity. By solubility is commonly meant the dissolved amount per volume that the medium holds.

For KQWDNYEKIW [OPTYK], the kcat/Km in series [1] was 34270 M⁻¹ s⁻¹. The kcat in series [1] (peptide 1 to 4000 µM) turned out to be 220 ± 27 min⁻¹.

On to “D^598PHTYEDPTQ^606 [juxtamembrane EphA3 peptide]”, for which, in the series with EphA3 kinase domain (EphA3 kinase domain), the Km is 1000 ± 20 µM, the catalytic efficiency is 200 min⁻¹ mM⁻¹ and the kcat was 199 ± 9 min⁻¹. For the same substance, the kcat in the series with EphA3 kinase domain (quoted for comparison with EPHOPT) is recorded as 199 per minute.

As to KQWDNYEpYIW [EPHOPT], the “catalytic efficiency (EphB4)” value at EphB4 was “lower catalytic efficiencies”. Also, in series [2], the solubility is not below 100000 µM. Also, the “decrease in catalytic efficiency” value at EphA3(K785E) (EphA3(K785E) relative to wild-type) is listed as 260 -fold; at EphA3(N830A) (setting [7]) it was “more than one order of magnitude decrease”. Also, the “negative effect on Km” value at EphA3(K785E) (EphA3(K785E) relative to wild-type enzyme) is “about an order of magnitude”. Besides, the kcat stood at 0.567 ± 0.012 s⁻¹ at EphA3(K785E) (setting [4]); 0.567 ± 0.012 s⁻¹ at EphA3(K785E) (setting [6]); 0.55 ± 0.0233 s⁻¹ on EphA3(N830A) (EphA3 N830A mutant); 850 ± 44 per minute in [1]; 850 ± 44 min⁻¹ in series [1] (peptide 1 to 4000 µM). Moreover, the kcat/Km at EphA3(K785E) (setting [5]) worked out at 3020 M⁻¹ s⁻¹; on EphA3(N830A) (EphA3(N830A)) it was 0.835 µM/min; on EphA3(N830A) (EphA3 N830A mutant), 13900 M⁻¹ s⁻¹; in [1] it was 787030 M⁻¹ s⁻¹. Moreover, the figures for the Km on EphA3(K785E) (setting [6]) and on EphA3(N830A) (EphA3 N830A mutant) were 188 ± 64 µM and 39.5 ± 0.7 µM, respectively. In addition, the “catalytic efficiency (EphA7)” value on EphA7 is “lower catalytic efficiencies”. The “decrease in kcat/Km” value on EphA3(N830A) (setting [7]) is 56 -fold. In series [1] (setting [8]), the “drop in Km” value is “almost two orders of magnitude”. Moreover, the “increase in catalytic efficiency” value in [1] (setting [8]) was “over 200 -fold”. In addition, the increase in kcat in series [1] (setting [8]) is 4 -fold. Also, the “catalytic efficiency (EphB2)” value at EphB2 is “lower catalytic efficiencies”. Moreover, the “catalytic efficiency of EphB3 relative to EphA5” value on EphB3 was “nearly as efficient as EphA5”. At EphB3, the “substrate affinity at EphB3 relative to EphA3” value is recorded as “nearly identical substrate affinity as EphA3”. The “rank order of catalytic efficiency across isoforms” value in series [3] (EphA3 and five other EPH kinases, Supplemental Table S2) is recorded as “EphA3>EphA5≅EphB3>>EphA7≅EphB4>>EphB2”. In addition, the “selectivity for EphA3 over other EPH kinases” value in series [3] (in words) is recorded as “mildly to strongly selective for EphA3”.

As for KQWDNYEFIW [OPTYF], the kcat/Km on EphA3(K785E) (EphA3(K785E), 200 µM ATP, room temperature, ADP-Quest) is 0.155 µM/min; at EphA3(K785E) (setting [5]), 2580 M⁻¹ s⁻¹; on EphA3(N830A) (EphA3 N830A mutant) it was 3280 M⁻¹ s⁻¹; in series [1], 233880 M⁻¹ s⁻¹. The kcat at EphA3(K785E) (setting [4]) was determined as 0.383 ± 0.13 s⁻¹; at EphA3(K785E) (setting [6]), 0.383 ± 0.13 s⁻¹; at EphA3(N830A) (EphA3 N830A mutant), 0.5 ± 0.0233 s⁻¹; in series [1], 421 ± 30 min⁻¹; in series [1] (peptide 1 to 4000 µM), 421 ± 30 min⁻¹. The “weaker affinity (relative to EPHOPT)” value on EphA3(N830A) (EphA3(N830A), OPTYF versus EPHOPT) was 5 -fold. The Km at EphA3(N830A) (EphA3 N830A mutant) was determined as 152 ± 35 µM. Further, the “relative change in Km” value in series [1] (relative to EPHOPT) is ~ 2 -fold. Moreover, the “relative change in kcat” value in series [1] (relative to EPHOPT) is ~ 2 -fold.
